# System: Staphylococcus aureus
# Experiment: Antibacterial activity against Staphylococcus aureus ACH-0204 isolate with gyrA Ser84Leu mutant after 24 hrs by broth microdilution method
# Type: functional
# Details: not given
# Procedure, shortened: (§1)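 Broth microdilution per CLSI guidelines. MIC taken as the lowest concentration preventing visible growth at 24 h. Each MIC determined at least twice.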
row,Structure (SMILES),MIC [µg/mL]
1,CO/N=C1\CN(c2nc3c(cc2F)c(=O)c(C(=O)O)cn3C2CC2)CC1CN (centres undefined) [GEMIFLOXACIN],0.125
2,Cc1cc(-c2cc3c(cc2F)c(=O)c2c(=O)[nH]sc2n3C2CC2)ccn1,0.03

# System: Staphylococcus aureus
# Experiment: Antibacterial activity against Staphylococcus aureus ATCC 33591 isolate after 24 hrs by broth microdilution method
# Type: functional
# Details: ATCC 33591, 24 h
# Procedure, shortened: as §1
row,Structure (SMILES),MIC [µg/mL]
1,CO/N=C1\CN(c2nc3c(cc2F)c(=O)c(C(=O)O)cn3C2CC2)CC1CN (centres undefined) [GEMIFLOXACIN],0.06
2,Cc1cc(-c2cc3c(cc2F)c(=O)c2c(=O)[nH]sc2n3C2CC2)ccn1,0.004

# System: Staphylococcus aureus
# Experiment: Antibacterial activity against Staphylococcus aureus ACH-0216 isolate with grlA Ser80Phe mutant after 24 hrs by broth microdilution method
# Type: functional
# Details: not given
# Procedure, shortened: as §1
row,Structure (SMILES),MIC [µg/mL]
1,CO/N=C1\CN(c2nc3c(cc2F)c(=O)c(C(=O)O)cn3C2CC2)CC1CN (centres undefined) [GEMIFLOXACIN],0.125
2,Cc1cc(-c2cc3c(cc2F)c(=O)c2c(=O)[nH]sc2n3C2CC2)ccn1,0.016

# System: Staphylococcus aureus
# Experiment: Antibacterial activity against Staphylococcus aureus ACH-0218 isolate with grlA Glu84Lys mutant after 24 hrs by broth microdilution method
# Type: functional
# Details: not given
# Procedure, shortened: as §1
row,Structure (SMILES),MIC [µg/mL]
1,CO/N=C1\CN(c2nc3c(cc2F)c(=O)c(C(=O)O)cn3C2CC2)CC1CN (centres undefined) [GEMIFLOXACIN],0.125
2,Cc1cc(-c2cc3c(cc2F)c(=O)c2c(=O)[nH]sc2n3C2CC2)ccn1,0.08

# System: Staphylococcus aureus
# Experiment: Antibacterial activity against Staphylococcus aureus ACH-0186 isolate with gyrA Ser84Leu and grlA Ser80Phe, Ala116Val mutant after 24 hrs by broth microdilution method
# Type: functional
# Details: not given
row,Structure (SMILES),MIC [µg/mL]
1,CO/N=C1\CN(c2nc3c(cc2F)c(=O)c(C(=O)O)cn3C2CC2)CC1CN (centres undefined) [GEMIFLOXACIN],4
2,Cc1cc(-c2cc3c(cc2F)c(=O)c2c(=O)[nH]sc2n3C2CC2)ccn1,0.5

# System: Staphylococcus aureus
# Experiment: Antibacterial activity against Staphylococcus aureus ACH-0206 isolate with gyrA Ser84Leu mutant after 24 hrs by broth microdilution method
# Type: functional
# Details: not given
# Procedure, shortened: as §1
row,Structure (SMILES),MIC [µg/mL]
1,CO/N=C1\CN(c2nc3c(cc2F)c(=O)c(C(=O)O)cn3C2CC2)CC1CN (centres undefined) [GEMIFLOXACIN],0.125
2,Cc1cc(-c2cc3c(cc2F)c(=O)c2c(=O)[nH]sc2n3C2CC2)ccn1,0.03

# System: Staphylococcus aureus
# Experiment: Antibacterial activity against Staphylococcus aureus ACH-0221 isolate with gyrA Ser84Leu mutant after 24 hrs by broth microdilution method
# Type: functional
# Details: not given
# Procedure, shortened: as §1
row,Structure (SMILES),MIC [µg/mL]
1,CO/N=C1\CN(c2nc3c(cc2F)c(=O)c(C(=O)O)cn3C2CC2)CC1CN (centres undefined) [GEMIFLOXACIN],0.5
2,Cc1cc(-c2cc3c(cc2F)c(=O)c2c(=O)[nH]sc2n3C2CC2)ccn1,0.03

# System: Staphylococcus aureus
# Experiment: Antibacterial activity against Staphylococcus aureus BSA643 isolate with gyrA Ser84Leu and grlA Ser80Tyr, Glu84Gly mutant after 24 hrs by broth microdilution method
# Type: functional
# Details: not given
row,Structure (SMILES),MIC [µg/mL]
1,CO/N=C1\CN(c2nc3c(cc2F)c(=O)c(C(=O)O)cn3C2CC2)CC1CN (centres undefined) [GEMIFLOXACIN],32
2,Cc1cc(-c2cc3c(cc2F)c(=O)c2c(=O)[nH]sc2n3C2CC2)ccn1,0.25

# System: Staphylococcus aureus
# Experiment: Antibacterial activity against Staphylococcus aureus ACH-0201 isolate with gyrA Ser84Leu, Glu88Val and grlA Ser80Phe, Ala116Val mutant after 24 hrs by broth microdilution method
# Type: functional
# Details: not given
row,Structure (SMILES),MIC [µg/mL]
1,CO/N=C1\CN(c2nc3c(cc2F)c(=O)c(C(=O)O)cn3C2CC2)CC1CN (centres undefined) [GEMIFLOXACIN],8
2,Cc1cc(-c2cc3c(cc2F)c(=O)c2c(=O)[nH]sc2n3C2CC2)ccn1,8

# System: Staphylococcus aureus
# Experiment: Antibacterial activity against Staphylococcus aureus ACH-0231 isolate with gyrA Ser84Leu, Glu88Lys and grlA Ser80Tyr, Glu84Gly mutant after 24 hrs by broth microdilution method
# Type: functional
# Details: not given
row,Structure (SMILES),MIC [µg/mL]
1,CO/N=C1\CN(c2nc3c(cc2F)c(=O)c(C(=O)O)cn3C2CC2)CC1CN (centres undefined) [GEMIFLOXACIN],> 64
2,Cc1cc(-c2cc3c(cc2F)c(=O)c2c(=O)[nH]sc2n3C2CC2)ccn1,16

# System: Staphylococcus aureus
# Experiment: Antibacterial activity against Staphylococcus aureus ATCC 700699 isolate with gyrA Ser84Leu, Glu409Lys and grlA Ser80Phe mutant after 24 hrs by broth microdilution method
# Type: functional
# Details: ATCC 700699, 24 h
row,Structure (SMILES),MIC [µg/mL]
1,CO/N=C1\CN(c2nc3c(cc2F)c(=O)c(C(=O)O)cn3C2CC2)CC1CN (centres undefined) [GEMIFLOXACIN],4
2,Cc1cc(-c2cc3c(cc2F)c(=O)c2c(=O)[nH]sc2n3C2CC2)ccn1,0.25

# System: Staphylococcus aureus
# Experiment: Antibacterial activity against Staphylococcus aureus BSA678 isolate with gyrA Ser84Leu, Ser85Pro and grlA Ser80Phe, Glu84Lys mutant after 24 hrs by broth microdilution method
# Details: not given
row,Structure (SMILES),MIC [µg/mL]
1,CO/N=C1\CN(c2nc3c(cc2F)c(=O)c(C(=O)O)cn3C2CC2)CC1CN (centres undefined) [GEMIFLOXACIN],64
2,Cc1cc(-c2cc3c(cc2F)c(=O)c2c(=O)[nH]sc2n3C2CC2)ccn1,4

# System: Staphylococcus aureus
# Experiment: (§2) Antibacterial activity against Staphylococcus aureus ACH-0129 isolate with gyrA Ser84Leu, Glu88Val and grlA Ser80Phe, Ala116Val mutant after 24 hrs by broth microdilution method
# Type: functional
# Details: not given
row,Structure (SMILES),MIC [µg/mL]
1,CO/N=C1\CN(c2nc3c(cc2F)c(=O)c(C(=O)O)cn3C2CC2)CC1CN (centres undefined) [GEMIFLOXACIN],8
2,Cc1cc(-c2cc3c(cc2F)c(=O)c2c(=O)[nH]sc2n3C2CC2)ccn1,4

# System: Staphylococcus aureus
# Experiment: Antibacterial activity against Staphylococcus aureus ACH-0126 isolate with gyrA Ser84Leu and grlA Ser80Phe mutant after 24 hrs by broth microdilution method
# Type: functional
# Details: not given
row,Structure (SMILES),MIC [µg/mL]
1,CO/N=C1\CN(c2nc3c(cc2F)c(=O)c(C(=O)O)cn3C2CC2)CC1CN (centres undefined) [GEMIFLOXACIN],4
2,Cc1cc(-c2cc3c(cc2F)c(=O)c2c(=O)[nH]sc2n3C2CC2)ccn1,0.5

# Target: DNA gyrase subunit A (Staphylococcus aureus, UniProt P20831, S84L)
# Experiment: Inhibition of Staphylococcus aureus DNA gyrase gyrA S84L mutant supercoiling activity assessed as effect on conversion of relaxed pBR322 DNA to supercoiled form
# Details: not given
row,Structure (SMILES),IC50 [µM]
1,CO/N=C1\CN(c2nc3c(cc2F)c(=O)c(C(=O)O)cn3C2CC2)CC1CN (centres undefined) [GEMIFLOXACIN],> 300

# System: Staphylococcus aureus
# Experiment: Antibacterial activity against Staphylococcus aureus ATCC 29213 after 24 hrs by broth microdilution method
# Type: functional
# Details: ATCC 29213, 24 h
# Procedure, shortened: as §1
row,Structure (SMILES),MIC [µg/mL]
1,CO/N=C1\CN(c2nc3c(cc2F)c(=O)c(C(=O)O)cn3C2CC2)CC1CN (centres undefined) [GEMIFLOXACIN],0.03
2,Cc1cc(-c2cc3c(cc2F)c(=O)c2c(=O)[nH]sc2n3C2CC2)ccn1,0.008

# System: Staphylococcus aureus
# Experiment: Antibacterial activity against Staphylococcus aureus NY2746 isolate with gyrA Ser84Leu and grlA Ser80Phe mutant after 24 hrs by broth microdilution method
# Type: functional
# Details: not given
row,Structure (SMILES),MIC [µg/mL]
1,CO/N=C1\CN(c2nc3c(cc2F)c(=O)c(C(=O)O)cn3C2CC2)CC1CN (centres undefined) [GEMIFLOXACIN],32
2,Cc1cc(-c2cc3c(cc2F)c(=O)c2c(=O)[nH]sc2n3C2CC2)ccn1,0.5

# System: not listed separately
# Experiment: Inhibition of Staphylococcus aureus wild-type topoisomerase 4 decatenation activity assessed as unlinking of DNA microcircles from kinetoplast DNA
# Details: not given
# Procedure, shortened: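 S. aureus topo IV reconstituted from His-purified recombinant GrlA and GrlB (E. coli BL21(DE3)pLysS expression), mixed 1:1 molar on ice 10 min. 0.1 μg catenated kDNA with 2 U enzyme, 30 min at 37°C in 1 mM ATP, 5 mM DTT, 5 mM MgCl2, 50 μg/ml BSA, 50 mM Tris-HCl pH 7.5, 250 mM potassium glutamate. Products on 1% agarose gel, ethidium-stained, quantitated; IC50 by nonlinear regression.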
row,Structure (SMILES),IC50 [µM]
1,CO/N=C1\CN(c2nc3c(cc2F)c(=O)c(C(=O)O)cn3C2CC2)CC1CN (centres undefined) [GEMIFLOXACIN],0.4

# System: Staphylococcus aureus
# Experiment: Antibacterial activity against Staphylococcus aureus ACH-0141 isolate with gyrA Ser84Leu, Glu88Val and grlA Ser80Phe, Ala116Val mutant after 24 hrs by broth microdilution method
# Type: functional
# Details: not given
row,Structure (SMILES),MIC [µg/mL]
1,CO/N=C1\CN(c2nc3c(cc2F)c(=O)c(C(=O)O)cn3C2CC2)CC1CN (centres undefined) [GEMIFLOXACIN],4
2,Cc1cc(-c2cc3c(cc2F)c(=O)c2c(=O)[nH]sc2n3C2CC2)ccn1,16

# System: Staphylococcus aureus
# Experiment: Antibacterial activity against Staphylococcus aureus ACH-0210 isolate with gyrA Ser84Leu and grlA Ser80Phe mutant after 24 hrs by broth microdilution method
# Type: functional
# Details: not given
row,Structure (SMILES),MIC [µg/mL]
1,CO/N=C1\CN(c2nc3c(cc2F)c(=O)c(C(=O)O)cn3C2CC2)CC1CN (centres undefined) [GEMIFLOXACIN],4
2,Cc1cc(-c2cc3c(cc2F)c(=O)c2c(=O)[nH]sc2n3C2CC2)ccn1,0.5

# System: Staphylococcus aureus
# Experiment: as §2
# Type: functional
# Details: not given
row,Structure (SMILES),MIC [µg/mL]
1,Cc1cc(-c2cc3c(cc2F)c(=O)c2c(=O)[nH]sc2n3C2CC2)ccn1,4

# System: not listed separately
# Experiment: Inhibition of Staphylococcus aureus […] topoisomerase 4 grlA S80F mutant decatenation activity assessed as unlinking of DNA microcircles from kinetoplast DNA
# Details: not given
# Procedure, shortened: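 Recombinant S. aureus GrlA (Ser80Phe) and GrlB were mixed 1:1 molar on ice for 10 min. kDNA (0.1 μg) with 2 U enzyme, 30 min at 37°C, in 1 mM ATP, 5 mM MgCl2, 250 mM K-glutamate, 50 mM Tris pH 7.5. Reactions stopped with EDTA, run on 1% agarose-TBE and ethidium-stained, minicircles quantitated. IC50 by nonlinear regression.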
row,Structure (SMILES),IC50 [µM]
1,CO/N=C1\CN(c2nc3c(cc2F)c(=O)c(C(=O)O)cn3C2CC2)CC1CN (centres undefined) [GEMIFLOXACIN],9.8

# System: Staphylococcus aureus
# Experiment: Antibacterial activity against Staphylococcus aureus ACH-0203 isolate with gyrA Ser84Leu and grlA Ser80Phe, Ala116Val mutant after 24 hrs by broth microdilution method
# Type: functional
# Details: not given
# Procedure, shortened: as §1
row,Structure (SMILES),MIC [µg/mL]
1,CO/N=C1\CN(c2nc3c(cc2F)c(=O)c(C(=O)O)cn3C2CC2)CC1CN (centres undefined) [GEMIFLOXACIN],32
2,Cc1cc(-c2cc3c(cc2F)c(=O)c2c(=O)[nH]sc2n3C2CC2)ccn1,2

# System: Staphylococcus aureus
# Experiment: Antibacterial activity against Staphylococcus aureus ACH-0192 isolate with gyrA Ser84Leu and grlA Ser80Phe, Ala116Val mutant after 24 hrs by broth microdilution method
# Type: functional
# Details: not given
row,Structure (SMILES),MIC [µg/mL]
1,CO/N=C1\CN(c2nc3c(cc2F)c(=O)c(C(=O)O)cn3C2CC2)CC1CN (centres undefined) [GEMIFLOXACIN],8
2,Cc1cc(-c2cc3c(cc2F)c(=O)c2c(=O)[nH]sc2n3C2CC2)ccn1,2
